Experimental data published in ChEMBL document CHEMBL1765030, “Discovery and preclinical evaluation of a novel class of cytotoxic propynoic acid carbamoyl methyl amides (PACMAs)” (J Med Chem, 2011).
The source made the active and inactive calls. The rule behind the calls is not given here.

Key:
HEY = assay: Cytotoxicity against human HEY cells after 72 hrs by MTT assay; format: functional, cell-based
Summary of the method: (§1)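 Cells were attached overnight, then continuously exposed to drug for 72 h. MTT (0.5 mg/mL final) was added for 4 h at 37 °C, formazan dissolved in DMSO, and A570 read; all in triplicate. IC50 came from log(concentration) vs % cells killed. Media: RPMI-1640 for HT29, HCT116 p53+/+ and p53−/−, and HEY; DMEM for MDA-MB-435 and UMUC3; all with 10% FBS, 37 °C, 5% CO₂.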

[1] = Octanol-water distribution coefficient, log P of the compound; format: physicochemical
HT-29 = assay: Cytotoxicity against human HT-29 cells after 72 hrs by MTT assay; format: functional, cell-based; details: HT-29, 72 h; summary of the method: as §1
HCT-116 [2] = assay: Cytotoxicity against human HCT116 cells […] after 72 hrs by MTT assay; format: functional, cell-based; details: HCT-116, 72 h; summary of the method: as §1
HCT-116 [3] = assay: Cytotoxicity against p53 deficient human HCT116 cells […] after 72 hrs by MTT assay; format: functional, cell-based; details: HCT-116, 72 h; summary of the method: as §1
MDA-MB-435 [4] = assay: Cytotoxicity against human MDA-MB-435 cells after 72 hrs by MTT assay; format: functional, cell-based; details: MDA-MB-435, 72 h; summary of the method: as §1
UMUC3 = assay: Cytotoxicity against human UM-UC-3 cells after 72 hrs by MTT assay; format: functional, cell-based; details: UMUC3, 72 h; summary of the method: as §1
5637 = assay: Cytotoxicity against human 5637 cells after 72 hrs by MTT assay; format: functional, cell-based; details: Homo sapiens, 5637, 72 h
NCI/ADR-RES = assay: Cytotoxicity against human NCI/ADR-RES cells after 72 hrs by MTT assay; format: functional, cell-based
MDA-MB-435 [5] = assay: Cytotoxicity against human MDA-MB-435 cells at 1 uM after 24 hrs using crystal violet staining by colony formation assay; format: functional, cell-based
Summary of the method: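 Cells were plated at 1000 per well, attached overnight, and exposed to 1 μM for 24 h. They were then washed and grown in fresh medium for 8–10 days until colonies formed, fixed in 1% glutaraldehyde for 30 min, and stained with 2% crystal violet for 30 min. Vehicle was DMSO.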

MDA-MB-435 [6] = assay: Induction of apoptosis in human MDA-MB-435 cells assessed as viable cells at 10 uM after 24 hrs using by annexin V and propidium iodide staining by flow cytometry relative to control; format: functional; details: MDA-MB-435, 24 h, read-out: Activity
Summary of the method: (§2)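 Treatment was 10 μM for 24 and 48 h, with an untreated 48 h control run in parallel. Floating and adherent cells were pooled and stained with annexin V-FITC/propidium iodide, then read by flow cytometry (FITC and PE channels). Quadrants: annexin−/PI− viable; annexin+/PI− early apoptotic; annexin+/PI+ late apoptotic; lower right necrotic/debris.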

MDA-MB-435 [7] = assay: Induction of apoptosis in human MDA-MB-435 cells assessed as pre-necrotic cells at 10 uM after 24 hrs using by annexin V and propidium iodide staining by flow cytometry relative to control; format: functional; summary of the method: as §2
MDA-MB-435 [8] = assay: Induction of apoptosis in human MDA-MB-435 cells assessed as apoptotic cells at 10 uM after 24 hrs using by annexin V and propidium iodide staining by flow cytometry relative to control; format: functional; summary of the method: as §2
MDA-MB-435 [9] = assay: Induction of apoptosis in human MDA-MB-435 cells assessed as necrotic cells at 10 uM after 24 hrs using by annexin V and propidium iodide staining by flow cytometry relative to control; format: functional; summary of the method: as §2
MDA-MB-435 [10] = assay: Induction of apoptosis in human MDA-MB-435 cells assessed as viable cells at 10 uM after 48 hrs using by annexin V and propidium iodide staining by flow cytometry relative to control; format: functional; details: MDA-MB-435, 48 h, read-out: Activity; summary of the method: as §2
MDA-MB-435 [11] = assay: Induction of apoptosis in human MDA-MB-435 cells assessed as pre-necrotic cells at 10 uM after 48 hrs using by annexin V and propidium iodide staining by flow cytometry relative to control; format: functional; summary of the method: as §2
MDA-MB-435 [12] = assay: Induction of apoptosis in human MDA-MB-435 cells assessed as apoptotic cells at 10 uM after 48 hrs using by annexin V and propidium iodide staining by flow cytometry relative to control; format: functional; summary of the method: as §2
MDA-MB-435 [13] = assay: Induction of apoptosis in human MDA-MB-435 cells assessed as necrotic cells at 10 uM after 48 hrs using by annexin V and propidium iodide staining by flow cytometry relative to control; format: functional; summary of the method: as §2
MDA-MB-435 [14] = assay: Induction of apoptosis in human MDA-MB-435 cells assessed as up-regulation of p53 protein expression at 1 uM after 24 to 72 hrs by Western blotting; format: functional, cell-based
Summary of the method: (§3)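 Cells were treated with 1 μM for 24–72 h and lysed in 50 mM Tris-HCl pH 7.5, 150 mM NaCl, 1% NP-40. Equal protein (BCA) was run on 10% tris-glycine SDS-PAGE and blotted to nitrocellulose. Membranes were blocked in 5% BSA/PBS for 1 h, probed overnight at 4 °C with anti-p53 or anti-caspase-9 (plus tubulin/GAPDH antibodies), and detected by HRP secondary with ECL imaging.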

MDA-MB-435 [15] = assay: Induction of apoptosis in human MDA-MB-435 cells assessed as decrease of caspase 9 protein expression at 1 uM after 24 to 72 hrs by Western blotting relative to control; format: functional; summary of the method: as §3
MDA-MB-435 [16] = assay: Increase of mitochondrial superoxide accumulation in human MDA-MB-435 cells at IC50 to 3 times IC50 after 24 hrs by flow cytometry; format: functional, cell-based
Summary of the method: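 Cells were drug-treated at two concentrations for 24 h, then loaded with 5 μM MitoSOX Red for 10 min at 37 °C and washed three times in HBSS. Cells were either viewed by fluorescence microscopy or trypsinized, washed twice in HBSS and read by flow cytometry; untreated cells served as control.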

Mus musculus [17] = assay: Toxicity in human MDA-MB-435 cells xenografted athymic nude mouse assessed as histological changes in organ at 10 mg/kg, ip for 9 days followed by 20 mg/kg, ip for 5 days followed by 40 mg/kg, ip for 12 days; format: organism-based; details: in vivo
Mus musculus [18] = assay: Toxicity in human MDA-MB-435 cells xenografted athymic nude mouse assessed as change in doy weight at 10 mg/kg, ip for 9 days followed by 20 mg/kg, ip for 5 days followed by 40 mg/kg, ip for 12 days; format: organism-based; details: in vivo
Summary of the method: (§4)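 Athymic nude mice were inoculated s.c. on the rear flank with 1.5 × 10⁶ log-phase MDA-MB-435 cells. At ~100 mm³ average tumor volume, mice were randomized (n = 8) to vehicle (10% DMSO/90% sesame oil) or drug, given i.p. once daily, dosed by group mean body weight. Caliper tumor measurements were taken twice weekly, volume = d²×D/2; mice were followed 17 days after dosing ended, with body weight monitored.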

MDA-MB-435 [19] = assay: Antitumor activity against human MDA-MB-435 cells xenografted in athymic nude mouse assessed as reduction of tumor burden at 10 mg/kg, ip for 9 days followed by 20 mg/kg, ip for 5 days followed by 40 mg/kg, ip for 12 days; format: functional, organism-based; summary of the method: as §4
MDA-MB-435 [20] = assay: Cell cycle arrest in human MDA-MB-435 cells assessed as accumulation at G0/G1 phase at 5 uM after 6 hrs using propidium iodide staining by flow cytometry (reference value: 50%); format: functional
MDA-MB-435 [21] = assay: Cell cycle arrest in human MDA-MB-435 cells assessed as accumulation at S phase at 5 uM after 6 hrs using propidium iodide staining by flow cytometry (reference value: 41%); format: functional
MDA-MB-435 [22] = assay: Cell cycle arrest in human MDA-MB-435 cells assessed as accumulation at G2/M phase at 5 uM after 6 hrs using propidium iodide staining by flow cytometry (reference value: 9%); format: functional
MDA-MB-435 [23] = assay: Cell cycle arrest in human MDA-MB-435 cells assessed as accumulation at G0/G1 phase at 5 uM after 12 hrs using propidium iodide staining by flow cytometry (reference value: 50%); format: functional
MDA-MB-435 [24] = assay: Cell cycle arrest in human MDA-MB-435 cells assessed as accumulation at S phase at 5 uM after 12 hrs using propidium iodide staining by flow cytometry (reference value: 41%); format: functional
MDA-MB-435 [25] = assay: Cell cycle arrest in human MDA-MB-435 cells assessed as accumulation at G2/M phase at 5 uM after 12 hrs using propidium iodide staining by flow cytometry (reference value: 9%); format: functional
MDA-MB-435 [26] = assay: Cell cycle arrest in human MDA-MB-435 cells assessed as accumulation at G0/G1 phase at 5 uM after 24 hrs using propidium iodide staining by flow cytometry (reference value: 50%); format: functional
MDA-MB-435 [27] = assay: Cell cycle arrest in human MDA-MB-435 cells assessed as accumulation at S phase at 5 uM after 24 hrs using propidium iodide staining by flow cytometry (reference value: 41%); format: functional
MDA-MB-435 [28] = assay: Cell cycle arrest in human MDA-MB-435 cells assessed as accumulation at G2/M phase at 5 uM after 24 hrs using propidium iodide staining by flow cytometry (reference value: 9%); format: functional
[29] = Elimination rate constant in mouse at 24 mg/kg, ip; format: ADME, organism-based; design: dose 24 mg/kg, route intraperitoneal; details: in vivo
Summary of the method: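 Mice received a single 24 mg/kg i.p. injection, with two mice per time point. Blood was drawn into heparinized syringes at set times between 0.5 and 24 h, and plasma was separated by centrifugation and stored at −80 °C. Plasma drug was quantified by validated LC-MS (lowest quantification level 1 ng/mL), and parameters were derived by noncompartmental analysis.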

logP [1] | SMILES | IC50 (HEY) | IC50 (HT-29) | IC50 (HCT-116 [2]) | IC50 (HCT-116 [3]) | IC50 (MDA-MB-435 [4]) | IC50 (UMUC3) | IC50 5637 | IC50 (NCI/ADR-RES) | Activity (MDA-MB-435 [5]) | viability at 10 µM (MDA-MB-435 [6]) | Activity (MDA-MB-435 [7]) | Activity (MDA-MB-435 [8]) | Activity (MDA-MB-435 [9]) | viability at 10 µM (MDA-MB-435 [10]) | Activity (MDA-MB-435 [11]) | Activity (MDA-MB-435 [12]) | Activity (MDA-MB-435 [13]) | Activity (MDA-MB-435 [16]) | also measured
2.54 | C#CC(=O)N(c1cc(OC)cc(OC)c1)C(C(=O)NC1CCCCC1)c1ccc(OC)cc1 (configuration not stated) | 4.4 µM | 6.3 µM | 12.5 µM | 11 µM | 5.4 µM | > 20 µM | 2.2 µM | 0.3 µM | Active | 95% | 2% | 1% | 2% | 53% | 9% | 3% | 35% | Active | Activity (MDA-MB-435 [14]): Active; fold change (FC) (MDA-MB-435 [15]): 2
3.7 | C#CC(=O)N(c1cccc(C(F)(F)F)c1)C(C(=O)NC1CCCC1)c1cccc(OC)c1 (configuration not stated) | 5.2 µM | 7.2 µM | > 10 µM | 8.8 µM | 6.3 µM | > 20 µM | 0.6 µM | 0.2 µM | Active | 93% | 2% | 1% | 4% | 52% | 10% | 1% | 37% | Active | Activity (Mus musculus [17]): Non-toxic; Activity (Mus musculus [18]): 29 g; Activity (MDA-MB-435 [19]): Active
3.91 | C#CC(=O)N(c1ccc(-n2cnnn2)c(C)c1)C(C(=O)NC1CCCC1)c1ccccc1F (configuration not stated) | 1.5 µM | 1.8 µM | 6.3 µM | 5.5 µM | 1.4 µM | 6.3 µM | 0.7 µM | 1 µM | Active | 66% | 6% | 1% | 27% | 11% | 24% | 3% | 62% | Active | Activity (MDA-MB-435 [20]): 40%; Activity (MDA-MB-435 [21]): 51%; Activity (MDA-MB-435 [22]): 9%; Activity (MDA-MB-435 [23]): 36%; Activity (MDA-MB-435 [24]): 51%; Activity (MDA-MB-435 [25]): 13%; Activity (MDA-MB-435 [26]): 33%; Activity (MDA-MB-435 [27]): 51%; Activity (MDA-MB-435 [28]): 16%; k el [29]: 5.72e-05 s⁻¹
